This assay deals with Mycobacterium tuberculosis. Nature of the assay: Antimicrobial activity against recombinant Mycobacterium bovis BCG expressing pMV361 lux after 5 days by luciferase assay. Format: functional. The following applies: variant bovis BCG, 120 h. In short, it runs like this:
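rBCG (pMV361 lux) in Middlebrook 7H9 broth at about 5e5 cfu/mL final inoculum. Compounds were tested at 0.1–50 µg/mL and at higher levels, with no-drug 1% DMSO growth controls. Tubes were incubated at 36 °C in ambient air. A 100 µL aliquot received 100 µL of 1 mM luciferin, and RLU were read at day 0 (within 30 min) and day 5. Inhibition was scored as a drop in luminescence.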

The term MIC denotes the lowest concentration found to suppress growth. For the compound `COc1ccc2cc3[n+](cc2c1OC)CCc1cc2c(cc1-3)OCO2.[Cl-]` [BERBERINE CHLORIDE], the MIC turned out to be 200 µg/mL.
In the case of `COc1ccc2c(c1OC)C(=O)N1CCc3cc4c(cc3C1C2)OCO4` (stereo not given) it was greater than 50 µg/mL; in that of `COc1ccc2c(c1OC)CN1CCc3cc4c(cc3[C@@H]1C2)OCO4` [CANADINE], greater than 50 µg/mL.
In the case of `COc1c(O)ccc2c1C(=O)N1CCc3cc4c(cc3C1C2)OCO4` (stereo not given) it was greater than 50 µg/mL.
To `COc1c(OC(C)=O)ccc2c1C(=O)N1CCc3cc4c(cc3C1C2)OCO4` (stereo not given) belongs greater than 50 µg/mL.
